Measurements taken from ChEMBL document CHEMBL1157337, “Interference by naturally occurring fatty acids in a noncellular enzyme-based aromatase bioassay” (J Nat Prod, 2006).
pIC50: −log10 of the molar value.

How the values were obtained:
Aromatase [1] = target: T1, Aromatase (Homo sapiens, UniProt P11511); assay: Inhibition of aromatase in human placental microsomes at 20 ug/ml by radiometric method relative to control; parameters: species or system Placenta; scale not given: the % may be the effect or the level left; conditions: read-out: Activity
T1 sequence (P11511 whole entry): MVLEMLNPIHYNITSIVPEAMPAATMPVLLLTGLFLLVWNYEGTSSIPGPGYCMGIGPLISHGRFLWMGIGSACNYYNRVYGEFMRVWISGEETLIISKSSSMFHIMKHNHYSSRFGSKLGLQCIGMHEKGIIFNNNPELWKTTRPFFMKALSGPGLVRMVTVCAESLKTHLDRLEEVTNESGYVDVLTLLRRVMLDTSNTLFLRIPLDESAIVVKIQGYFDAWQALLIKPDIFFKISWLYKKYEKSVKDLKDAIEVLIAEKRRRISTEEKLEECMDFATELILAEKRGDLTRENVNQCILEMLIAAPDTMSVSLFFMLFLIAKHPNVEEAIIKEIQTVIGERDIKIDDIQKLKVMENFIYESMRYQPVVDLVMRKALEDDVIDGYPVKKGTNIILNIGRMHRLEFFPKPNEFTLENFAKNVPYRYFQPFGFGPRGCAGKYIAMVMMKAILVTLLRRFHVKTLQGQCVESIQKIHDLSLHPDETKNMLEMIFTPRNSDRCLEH
Outline: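 Human term placental microsomes (50 µg) with sample at 20 µg/mL, 100 nM [1β-3H]androstenedione, 0.1 M K phosphate pH 7.0, 5% propylene glycol, NADPH-regenerating system; 37 °C, 15 min, CHCl3 quench and extraction; aqueous 3H2O counted; triplicate.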

Aromatase [2] = target: T1, Aromatase; assay: Inhibition of aromatase in human SKBR3 cells at 100 uM relative to control; type: cell-based; parameters: scale not given: the % may be the effect or the level left; conditions: SK-BR-3, human; read-out: Activity
Outline: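 Test agents at 100 µM on aromatase-overexpressing SK-BR-3 cells in T-25 flasks, serum-free DMEM/F12 with albumin/transferrin/insulin, triplicate, 24 h exposure (0.1% DMSO negative control, 10 nM letrozole positive control). Medium replaced with 50 nM androstenedione plus 2 µCi [1β-3H]androstenedione, 6 h; released 3H2O scintillation-counted, corrected for blanks and DNA-based cell count; percent control activity.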

Aromatase [3] = target: T1, Aromatase; assay: Inhibition of aromatase in human placental microsomes by radiometric method; parameters: species or system Placenta
Outline: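 Placental microsomal aromatase (50 µg), 100 nM [1β-3H]androstenedione, pH 7.0 phosphate buffer, 5% propylene glycol, NADPH-regenerating system, 37 °C for 15 min; 3H2O in the aqueous phase counted after CHCl3 extraction, boiled-enzyme background. Eight inhibitor concentrations spanning 1–100 µM; IC50 by nonlinear regression.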

Aromatase [4] = target: T1, Aromatase; assay: Inhibition of aromatase in human SKBR3 cells at 10 nM relative to control; type: cell-based; parameters: scale not given: the % may be the effect or the level left; conditions: SK-BR-3, human; read-out: Activity
Outline: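 SK-BR-3 human breast cancer cells (aromatase-overexpressing), grown subconfluent in T-25 flasks, medium switched to serum-free DMEM/F12 with albumin, transferrin, insulin; treated in triplicate 24 h (0.1% DMSO negative control). Then 50 nM androstenedione plus 2 µCi [1β-3H]androstenedione for 6 h; 3H2O counted after TCA, CHCl3 and charcoal cleanup; normalized to DNA-determined cell number, expressed as percent control activity.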

Row | SMILES | activity at 20 µg/mL (Aromatase [1]) | activity at 100 µM (Aromatase [2]) | pIC50 (Aromatase [3]) | activity at 0.01 µM (Aromatase [4])
1 | CCCCC/C=C\C/C=C\C/C=C\C/C=C\CCCC(=O)O [ARACHIDONIC ACID] | 11.5% | 147% | 4.55 | –
2 | CC/C=C\C/C=C\C/C=C\C/C=C\C/C=C\C/C=C\CCC(=O)O [DOCONEXENT] | 12.4% | 98.2% | 4.48 | –
3 | CC/C=C\C/C=C\C/C=C\C/C=C\C/C=C\CCCCCC(=O)O [DOCOSAPENTAENOIC ACID] | 15.7% | 94.4% | 4.77 | –
4 | CC/C=C\C/C=C\C/C=C\C/C=C\C/C=C\CCCC(=O)O [ICOSAPENT] | 30.2% | 138% | 4.27 | –
5 | CCCCC/C=C\C/C=C\CCCCCCCC(=O)O [LINOLEIC ACID] | 22.5% | 148% | 4.32 | –
6 | CCCCCCCCCCCCCCCCCC(=O)O [STEARIC ACID] | 89.4% | – | – | –

Further lines, results first:

Row | activity at 20 µg/mL (Aromatase [1]) | activity at 100 µM (Aromatase [2]) | pIC50 (Aromatase [3]) | activity at 0.01 µM (Aromatase [4]) | SMILES
7 | – | – | – | 3.9% | N#Cc1ccc(C(c2ccc(C#N)cc2)n2cncn2)cc1 [LETROZOLE]
8 | 49.5% | 92.8% | 4.35 | – | CC/C=C\C/C=C\C/C=C\CCCCCCCC(=O)O [LINOLENIC ACID]
9 | 66.7% | – | – | – | CCCCCCCCCCCCCC(=O)O [MYRISTIC ACID]
10 | 19.5% | 99.3% | 4.49 | – | CCCCCCCC/C=C\CCCCCCCC(=O)O [OLEIC ACID]
11 | 83.2% | – | – | – | CCCCCCCCCCCCCCCC(=O)O [PALMITIC ACID]
12 | 76.2% | – | – | – | CCCCCCCCCCCCCCC(=O)O [PENTADECANOIC ACID]
